This is an account of results in ChEMBL document CHEMBL1144020, “Development of prodrug 4-chloro-3-(5-methyl-3-{[4-(2-pyrrolidin-1-ylethoxy)phenyl]amino}-1,2,4-benzotriazin-7-yl)phenyl benzoate (TG100801): a topically administered therapeutic candidate in clinical trials for the treatment of age-related macular degeneration” (J Med Chem, 2008).

Molecules are shown by their SMILES. Bounds are passed on as bounds.

A word on the IC50: it is the point on the concentration scale where inhibition reaches its midpoint. By Tmax is commonly meant the time at which the peak concentration occurs. The Cmax is the highest concentration seen after dosing. For orientation: AUC means concentration integrated over time. In general, AUC(0-t) refers to exposure summed from dosing to a finite time, without extrapolation to infinity.

Series [1] in a line: Stability at 120 degC after 1 hr. The note with it: read-out: Stability. The series is classed as physicochemical. In a few lines:
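Prodrugs at 0.5% in 0.5% HPMC/5% dextrose, pH 6.7, in closed vials, autoclaved at 120 °C for 1 h. After cooling, percent remaining was assessed by reverse-phase HPLC with diode-array and ELSD detection.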

Series [2] in a line: Stability in Dutch-belted rabbit eye assessed as hydrolysis rate. The class given is ADME, tissue-based, Oryctolagus cuniculus. The gist of the method: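 Two Dutch-Belted rabbit eyeballs were homogenized in 1× RIPA buffer. Prodrug (from 1 mg/mL DMSO stock) was added to a final 5 µg/mL and kept at 37 °C, sampled at 0, 0.25, 1, 2 and 6 h. Controls were prodrug in RIPA buffer for 120 min at 37 °C. Supernatants were analyzed by LC/MS/MS for prodrug and released parent phenol.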

In series [3] the target is Vascular endothelial growth factor receptor 2 (Homo sapiens, UniProt P35968). In words: Inhibition of VEGFR2.
Chain of Vascular endothelial growth factor receptor 2 (P35968 whole entry): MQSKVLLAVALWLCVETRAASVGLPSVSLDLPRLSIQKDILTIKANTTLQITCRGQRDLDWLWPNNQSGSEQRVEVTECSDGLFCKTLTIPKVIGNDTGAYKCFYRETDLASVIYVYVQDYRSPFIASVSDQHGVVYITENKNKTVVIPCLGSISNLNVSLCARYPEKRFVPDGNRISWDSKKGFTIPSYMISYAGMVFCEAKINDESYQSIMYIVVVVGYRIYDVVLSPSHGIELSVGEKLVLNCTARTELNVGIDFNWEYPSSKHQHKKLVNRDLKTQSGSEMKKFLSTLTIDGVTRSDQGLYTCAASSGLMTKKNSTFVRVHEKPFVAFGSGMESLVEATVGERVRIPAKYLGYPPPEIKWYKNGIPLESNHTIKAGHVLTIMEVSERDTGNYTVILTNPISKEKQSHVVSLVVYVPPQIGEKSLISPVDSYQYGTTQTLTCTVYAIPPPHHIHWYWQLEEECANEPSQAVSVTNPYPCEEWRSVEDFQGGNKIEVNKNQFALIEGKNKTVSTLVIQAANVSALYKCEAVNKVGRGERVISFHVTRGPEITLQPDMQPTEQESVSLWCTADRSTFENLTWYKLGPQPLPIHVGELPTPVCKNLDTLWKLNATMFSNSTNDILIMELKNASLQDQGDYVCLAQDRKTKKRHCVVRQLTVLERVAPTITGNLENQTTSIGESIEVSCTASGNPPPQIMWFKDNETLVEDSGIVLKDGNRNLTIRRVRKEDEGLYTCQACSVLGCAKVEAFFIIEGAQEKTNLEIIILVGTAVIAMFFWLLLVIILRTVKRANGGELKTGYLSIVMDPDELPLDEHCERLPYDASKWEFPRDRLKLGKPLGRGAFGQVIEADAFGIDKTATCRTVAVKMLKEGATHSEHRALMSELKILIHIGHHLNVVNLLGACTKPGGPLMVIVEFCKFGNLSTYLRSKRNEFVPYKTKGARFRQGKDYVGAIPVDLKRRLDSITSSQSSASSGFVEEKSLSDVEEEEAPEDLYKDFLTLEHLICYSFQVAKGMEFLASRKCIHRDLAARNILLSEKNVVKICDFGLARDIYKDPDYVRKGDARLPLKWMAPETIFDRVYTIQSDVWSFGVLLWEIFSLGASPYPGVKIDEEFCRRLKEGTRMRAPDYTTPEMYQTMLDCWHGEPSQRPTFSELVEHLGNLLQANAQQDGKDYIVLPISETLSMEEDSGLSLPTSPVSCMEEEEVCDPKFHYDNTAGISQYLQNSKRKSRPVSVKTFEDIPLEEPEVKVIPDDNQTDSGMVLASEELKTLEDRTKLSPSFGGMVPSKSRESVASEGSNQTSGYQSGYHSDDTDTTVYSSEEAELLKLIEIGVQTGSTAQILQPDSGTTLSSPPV
The species named for series [4] is Mus musculus. The series is described as follows: Tmax in C57BL/6 mouse retina assessed as 4-chloro-3-{5-methyl-3-[4-(2-pyrrolidin-1-yl-ethoxy)phenylamino]benzo[1,2,4]triazin-7-yl}phenol at 172 nM instilled per eye. The class given is ADME, organism-based. The note with it: in vivo, topical_or_ocular, 0.172 µM. In a few lines: (§1)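 Male C57BL/6 mice got one 10 µL eye drop of prodrug (100 µg, 172 nmol per eye). Composite sampling at 0.5, 1, 3, 7 and 24 h post-instillation. Cornea, retina and pooled sclera/choroid were collected, with plasma at euthanasia. Tissues were homogenized in RIPA and extracted with acetonitrile. Prodrug and parent were measured by LC/MS/MS against matrix standards; AUC by linear trapezoidal rule on means.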

Series [5] in a line: Cmax in C57BL/6 mouse choroid/sclera at 172 nM instilled per eye. The series is classed as ADME, organism-based. Further details: dose 172 nM, route ophthalmic. The note with it: topical or ocular, 172 nM per eye. In a few lines:
as §1

The species named for series [6] is Mus musculus. In words: AUC (0 to 24 hrs) in C57BL/6 mouse cornea assessed as 4-chloro-3-{5-methyl-3-[4-(2-pyrrolidin-1-yl-ethoxy)phenylamino]benzo[1,2,4]triazin-7-yl}phenol at 172 nM instilled per eye. The series is classed as ADME, organism-based. Further details: time < 24 hr, dose 172 nM, route ophthalmic. The note with it: in vivo, topical_or_ocular, 0.172 µM. In a few lines: as §1

Series [7] is filed under the species Mus musculus. In words: Tmax in C57BL/6 mouse cornea assessed as 4-chloro-3-{5-methyl-3-[4-(2-pyrrolidin-1-yl-ethoxy)phenylamino]benzo[1,2,4]triazin-7-yl}phenol at 172 nM instilled per eye. The series is classed as ADME, organism-based. The note with it: in vivo, topical_or_ocular, 0.172 µM. In a few lines: as §1
Series [8] addresses Tyrosine-protein kinase Yes (Homo sapiens, UniProt P07947). The series is described as follows: Inhibition of YES.
Series [9] is described as follows: Cmax in C57BL/6 mouse retina at 172 nM instilled per eye. Conditions: topical or ocular, 172 nM per eye. Further details: dose 172 nM, route ophthalmic. The series is classed as ADME, organism-based. The gist of the method:
as §1

The target of series [10] is Proto-oncogene tyrosine-protein kinase Src (Homo sapiens, UniProt P12931). In words: Inhibition of Src.
Chain of Proto-oncogene tyrosine-protein kinase Src (P12931 2-536 limits assumed): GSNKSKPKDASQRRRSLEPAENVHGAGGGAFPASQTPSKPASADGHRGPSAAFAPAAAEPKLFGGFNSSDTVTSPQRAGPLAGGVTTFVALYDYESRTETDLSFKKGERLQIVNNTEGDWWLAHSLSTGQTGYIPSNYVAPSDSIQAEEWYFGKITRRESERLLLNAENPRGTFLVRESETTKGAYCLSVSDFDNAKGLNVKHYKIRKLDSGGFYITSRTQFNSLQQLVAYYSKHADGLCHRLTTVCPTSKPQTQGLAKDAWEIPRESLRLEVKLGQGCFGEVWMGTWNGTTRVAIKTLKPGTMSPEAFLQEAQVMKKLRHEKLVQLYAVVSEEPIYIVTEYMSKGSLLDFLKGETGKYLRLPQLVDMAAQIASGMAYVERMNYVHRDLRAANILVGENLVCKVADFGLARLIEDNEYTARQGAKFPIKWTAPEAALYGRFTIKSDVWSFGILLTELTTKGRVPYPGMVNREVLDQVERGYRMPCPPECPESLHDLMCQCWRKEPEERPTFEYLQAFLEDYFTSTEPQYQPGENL
Series [11] in a line: AUC (0 to 24 hrs) in C57BL/6 mouse choroid/sclera at 172 nM instilled per eye. The class given is ADME, organism-based. The note with it: topical or ocular, 172 nM per eye. Further details: dose 172 nM, time < 24 hr, route ophthalmic. The gist of the method: as §1
Series [12] can be described thus: Tmax in C57BL/6 mouse retina at 172 nM instilled per eye. The series is classed as ADME, organism-based. Conditions: topical or ocular, 172 nM per eye. In a few lines:
as §1

The species entered for series [13] is Mus musculus. In words: AUC (0 to 24 hrs) in C57BL/6 mouse retina assessed as 4-chloro-3-{5-methyl-3-[4-(2-pyrrolidin-1-yl-ethoxy)phenylamino]benzo[1,2,4]triazin-7-yl}phenol at 172 nM instilled per eye. Conditions: in vivo, topical_or_ocular, 0.172 µM. Also on record: time < 24 hr, dose 172 nM, route ophthalmic. The class given is ADME, organism-based. In a few lines:
as §1

For series [14], the system named is Mus musculus. In words: Reduction of bruch's membrane rupture in laser-induced choroidoal neovascularization in mouse administered topically at 0.61% w/v after 14 days relative to control. The class given is functional. Also on record: scale not given: the % may be the effect or the level left. In a few lines: (§2)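 Laser rupture of Bruch's membrane in female C57BL/6J mice aged 4–5 weeks, ketamine-anesthetized; only bubble-forming burns were counted. Eight mice/group got one 10 µL drop of vehicle, 0.61% or 1.83% w/v prodrug t.i.d., 4 h apart, with the fellow eye untreated; a fourth group had no treatment. On day 14, mice were perfused with fluorescein-dextran and CNV area was measured on choroidal flatmounts. Linear mixed model with Dunnett adjustment.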

The species entered for series [15] is Mus musculus. The series is described as follows: Cmax in C57BL/6 mouse choroid/sclera assessed as 4-chloro-3-{5-methyl-3-[4-(2-pyrrolidin-1-yl-ethoxy)phenylamino]benzo[1,2,4]triazin-7-yl}phenol at 172 nM instilled per eye. The series is classed as ADME, organism-based. Also on record: dose 172 nM, route ophthalmic. Conditions: in vivo, topical_or_ocular, 0.172 µM. The gist of the method: as §1

Series [16] can be described thus: AUC (0 to 24 hrs) in C57BL/6 mouse retina at 172 nM instilled per eye. The class given is ADME, organism-based. Further details: dose 172 nM, time < 24 hr, route ophthalmic. The note with it: topical or ocular, 172 nM per eye. The gist of the method:
as §1

For series [17], the species on record is Mus musculus. In words: Cmax in C57BL/6 mouse cornea assessed as 4-chloro-3-{5-methyl-3-[4-(2-pyrrolidin-1-yl-ethoxy)phenylamino]benzo[1,2,4]triazin-7-yl}phenol at 172 nM instilled per eye. The series is classed as ADME, organism-based. The note with it: in vivo, topical_or_ocular, 0.172 µM. Also on record: dose 172 nM, route ophthalmic. In a few lines:
as §1

In series [18] the test system is Mus musculus. In words: Reduction of VEGF-induced retinal leak in BALB/c mouse administered topically at 210 nM q.d. The class given is functional. Also on record: scale not given: the % may be the effect or the level left.
For series [19], the species on record is Mus musculus. The series is described as follows: Tmax in C57BL/6 mouse plasma assessed as 4-chloro-3-{5-methyl-3-[4-(2-pyrrolidin-1-yl-ethoxy)phenylamino]benzo[1,2,4]triazin-7-yl}phenol at 172 nM instilled per eye. The series is classed as ADME, organism-based. The note with it: in vivo, topical_or_ocular, 0.172 µM. In a few lines: as §1
Series [20] in a line: AUC (0 to 24 hrs) in C57BL/6 mouse cornea at 172 nM instilled per eye. The series is classed as ADME, organism-based. Also on record: time < 24 hr, dose 172 nM, route ophthalmic. The note with it: topical or ocular, 172 nM per eye. The gist of the method: as §1
Series [21] can be described thus: Plasma concentration in C57BL/6 mouse after 24 hrs. The class given is ADME, organism-based.
The species entered for series [22] is Mus musculus. In words: Cmax in C57BL/6 mouse retina assessed as 4-chloro-3-{5-methyl-3-[4-(2-pyrrolidin-1-yl-ethoxy)phenylamino]benzo[1,2,4]triazin-7-yl}phenol at 172 nM instilled per eye. The class given is ADME, organism-based. The note with it: in vivo, topical_or_ocular, 0.172 µM. Also on record: dose 172 nM, route ophthalmic. The gist of the method:
as §1

The species named for series [23] is Mus musculus. In words: Tmax in C57BL/6 mouse choroid/sclera assessed as 4-chloro-3-{5-methyl-3-[4-(2-pyrrolidin-1-yl-ethoxy)phenylamino]benzo[1,2,4]triazin-7-yl}phenol at 172 nM instilled per eye. The class given is ADME, organism-based. Conditions: in vivo, topical_or_ocular, 0.172 µM. In a few lines: as §1
Series [24] is filed under the species Mus musculus. The series is described as follows: AUC (0 to 24 hrs) in C57BL/6 mouse choroid/sclera assessed as 4-chloro-3-{5-methyl-3-[4-(2-pyrrolidin-1-yl-ethoxy)phenylamino]benzo[1,2,4]triazin-7-yl}phenol at 172 nM instilled per eye. The series is classed as ADME, organism-based. Also on record: dose 172 nM, time < 24 hr, route ophthalmic. The note with it: in vivo, topical_or_ocular, 0.172 µM. In a few lines:
as §1

For series [25], the system named is Mus musculus. The series is described as follows: Reduction of bruch's membrane rupture in laser-induced choroidoal neovascularization in mouse administered topically at 1.83% w/v after 14 days relative to control. The class given is functional. Also on record: scale not given: the % may be the effect or the level left. In a few lines:
as §2

Series [26] is described as follows: Tmax in C57BL/6 mouse choroid/sclera at 172 nM instilled per eye. The note with it: topical or ocular, 172 nM per eye. The class given is ADME, organism-based. In a few lines:
as §1

Series [27] can be described thus: Tmax in C57BL/6 mouse cornea at 172 nM instilled per eye. The class given is ADME, organism-based. Conditions: topical or ocular, 172 nM per eye. In a few lines: as §1
A short description of series [28]: Cmax in C57BL/6 mouse cornea at 172 nM instilled per eye. The series is classed as ADME, organism-based. Further details: dose 172 nM, route ophthalmic. The note with it: topical or ocular, 172 nM per eye. The gist of the method: as §1
The species named for series [29] is Mus musculus. In words: Cmax in C57BL/6 mouse plasma assessed as 4-chloro-3-{5-methyl-3-[4-(2-pyrrolidin-1-yl-ethoxy)phenylamino]benzo[1,2,4]triazin-7-yl}phenol at 172 nM instilled per eye. The series is classed as ADME, organism-based. The note with it: in vivo, topical_or_ocular, 0.172 µM. Further details: dose 172 nM, route ophthalmic. The gist of the method:
as §1

Chain of Tyrosine-protein kinase Yes (P07947 whole entry): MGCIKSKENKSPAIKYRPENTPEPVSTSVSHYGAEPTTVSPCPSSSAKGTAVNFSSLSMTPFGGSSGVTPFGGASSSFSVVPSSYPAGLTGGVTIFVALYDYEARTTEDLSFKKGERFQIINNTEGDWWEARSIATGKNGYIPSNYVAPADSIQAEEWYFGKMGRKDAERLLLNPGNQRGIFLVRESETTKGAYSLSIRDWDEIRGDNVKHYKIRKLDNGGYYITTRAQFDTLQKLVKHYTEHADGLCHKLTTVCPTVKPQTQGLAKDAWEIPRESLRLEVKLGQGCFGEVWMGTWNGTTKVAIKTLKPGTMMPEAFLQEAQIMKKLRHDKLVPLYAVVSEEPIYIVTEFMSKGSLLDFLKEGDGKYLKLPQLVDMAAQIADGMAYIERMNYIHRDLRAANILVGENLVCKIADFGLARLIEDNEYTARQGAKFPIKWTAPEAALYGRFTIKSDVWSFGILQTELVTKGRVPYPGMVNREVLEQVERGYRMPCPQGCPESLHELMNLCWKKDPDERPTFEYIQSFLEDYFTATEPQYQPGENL

As for `Cc1cc(-c2cc(OC(=O)CN)ccc2Cl)cc2nnc(Nc3ccc(OCCN4CCCC4)cc3)nc12`, the remaining at 1 h in series [1] is below 20%.
Consider `Cc1cc(-c2cc(OC(=O)C(C)C)ccc2Cl)cc2nnc(Nc3ccc(OCCN4CCCC4)cc3)nc12`, for which the remaining at 1 h in series [1] was found to be 50%.
On to `Cc1cccc(C)c1C(=O)Oc1ccc(Cl)c(-c2cc(C)c3nc(Nc4ccc(OCCN5CCCC5)cc4)nnc3c2)c1`, for which the remaining at 1 h in series [1] is above 90%. The Stability in series [2] is 1.1 ng/mL/h.
On to `CC(=O)Oc1ccc(Cl)c(-c2cc(C)c3nc(Nc4ccc(OCCN5CCCC5)cc4)nnc3c2)c1`, for which, in [1], the remaining at 1 h was below 20%.
Regarding `Cc1cc(-c2cc(O)ccc2Cl)cc2nnc(Nc3ccc(S(=O)(=O)NCCN4CCCC4)cc3)nc12`, the half-maximal inhibitory concentration (IC50) in series [3] is 4.7 nM.
In series [3], `Cc1cc(-c2cc(O)ccc2Cl)cc2nnc(Nc3ccc(C(=O)N4CCNCC4)cc3)nc12` showed an IC50 of 1.8 nM.
Take `Cc1cc(-c2cc(OC(=O)c3ccc(CN4CCOCC4)cc3)ccc2Cl)cc2nnc(Nc3ccc(OCCN4CCCC4)cc3)nc12`: the remaining at 1 h in [1] was above 90%.
As for `Cc1cc(-c2cc(OC(=O)c3ccccc3)ccc2Cl)cc2nnc(Nc3ccc(OCCN4CCCC4)cc3)nc12` [TG100-801], the Tmax in the series listed under Mus musculus [4] was 24 h; in the series filed under Mus musculus [7] it was 7 h; in the series listed under Mus musculus [19] it was 24 h; in the series filed under Mus musculus [23] it was 24 h. For the same compound, the peak concentration (Cmax) at 0.172 µM in series [5] amounted to 27 µM; in [9], 5.3 µM; in series [28], 3.7 µM. For the same compound, the AUC came out at 670000 ng·h/mL in the series listed under Mus musculus [6], 35000 ng·h/mL in the series filed under Mus musculus [13] and 540000 ng·h/mL in the series filed under Mus musculus [24]. Moreover, the IC50 was at least 2500 nM in series [8], at least 10000 nM in [10] and at least 10000 nM in series [3]. Further, the results for the AUC(0-t) at 24 h, 0.172 µM in series [11], in series [16] and in series [20] were 430000 ng·h/mL, 63000 ng·h/mL and 55000 ng·h/mL, respectively. For the same compound, the Tmax at 0.172 µM in series [12], in [26] and in [27] was 24 h in each case. Further, the Activity in the series with Mus musculus [14] stood at 46%; in the series with Mus musculus [18], 100%; in the series on Mus musculus [25], 35%. Moreover, the Cmax in the series filed under Mus musculus [15] amounted to 29 µM; in the series listed under Mus musculus [17] it was 33 µM; in the series listed under Mus musculus [22], 2.4 µM; in the series filed under Mus musculus [29] it was 0.005 µM. The remaining at 1 h in series [1] was above 90%. Further, in series [21], the concentration at 24 h was below 1 ng/mL. Besides, in [2], the Stability was determined as 288 ng/mL/h.
As for `Cc1cc(-c2cc(OC(=O)c3c(Cl)cccc3Cl)ccc2Cl)cc2nnc(Nc3ccc(OCCN4CCCC4)cc3)nc12`, the remaining at 1 h in series [1] is above 90%. Besides, in [2], the Stability came to 1.7 ng/mL/h.
